Source: PubChem (Sanford-Burnham Center for Chemical Genomics)
Only some compounds are listed: those with a hit (about 1.5% of all), similar ones and a draw of the others.
APJ agonist: APJ receptor agonism; P35414; CHO-K1 APJ PathHunter beta-arrestin, luminescence; 0% DMSO wells, 100% apelin; activation, % at 20 µM; actives 0.11% (n = 330,000); AID 2520;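 active = activation more than six SD over the plate average, tested at 20 µM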;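 note: 0% = DMSO alone and 100% = apelin-13 at 10 nM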
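Test system: CHO-K1 APJ beta-arrestin complementation cell line. Amount: cell density 1000 per well. Controls: DMSO negative, 10 nM Apelin-13 positive. Signal: luminescent beta-gal fragment complementation, chemiluminescent substrate. Read-out basis: agonist-driven arrestin binding to APJ. Timing: compound stimulation 90 min at 25 °C, detection 60 min.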
APJ antagonist: blocks the human apelin receptor APJ | actives 0.32% (n = 330,000) | P35414 | inhibition, % at 20 µM | CHO-K1 APJ beta-arrestin complementation, luminescence;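 active = inhibition above about 40% at 20 µM, limit read from the data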;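 note: cells challenged with 10 nM apelin-13 agonist together with compound; plate controls were apelin-13 plus DMSO wells for no effect and DMSO wells lacking apelin-13 for full effect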
CCR6 antag: CCR6 (human) receptor antagonism; P51684; CHO-K1 CCR6 PathHunter beta-arrestin, luminescence, CCL20-stimulated; inhibition, % at 20 µM; actives 0.49% (n = 340,000); AID 493098;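 active = compounds whose inhibition of the agonist-driven luminescence signal at 20 µM reaches about 50%, limit read from the data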;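 note: cells stimulated with CCL20 at 14 nM final; plate controls were DMSO with CCL20 for no effect and DMSO without agonist for full effect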
EBI2 antag: blocks human EBI2 receptor beta-arrestin signaling. P32249. EBI2 beta-arrestin recruitment, luminescence, 7a,25-OHC stimulated. inhibition, % at 5 µM. actives 0.81% (n = 360,000). AID 651636; in the data active = inhibition above about 38%;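 note: enzyme fragment complementation signal reports receptor beta-arrestin coupling in cells; 0% = agonist plus DMSO wells and 100% = wells without agonist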
Target sequence (P32249 whole entry, looked up, the tested form may be a part): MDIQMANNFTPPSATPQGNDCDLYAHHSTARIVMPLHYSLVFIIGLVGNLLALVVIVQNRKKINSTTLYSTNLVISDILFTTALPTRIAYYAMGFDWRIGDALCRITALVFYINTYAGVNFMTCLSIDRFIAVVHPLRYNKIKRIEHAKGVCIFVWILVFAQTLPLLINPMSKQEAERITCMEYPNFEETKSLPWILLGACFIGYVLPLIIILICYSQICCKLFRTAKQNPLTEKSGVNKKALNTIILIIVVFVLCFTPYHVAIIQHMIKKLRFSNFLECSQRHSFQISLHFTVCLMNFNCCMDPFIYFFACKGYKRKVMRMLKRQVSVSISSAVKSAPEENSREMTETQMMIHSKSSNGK
CXCR6 inh: CXCR6 (human) receptor inhibition; actives 0.36% (n = 360,000); CHO-K1 PathHunter CXCR6 beta-arrestin, luminescence; O00574; inhibition, % at 20 µM; in the data active = inhibition above about 34%, passing the limit was not always enough;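 note: antagonist mode with CXCL16 agonist at 10 nM final; 0% = 10 nM CXCL16 with DMSO and 100% = unstimulated wells without agonist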
EBI2 conf: confirmation of human EBI2 receptor antagonists. shares compounds with EBI2 antag. EBI2 beta-arrestin luminescence, 7a,25-OHC antagonism. inhibition, % at 5 µM. actives 29% (n = 2,400);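 active = inhibition of at least 50%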
EBI2 agonist: counter-screen for EBI2 antagonists: EBI2 agonist activity; shares compounds with EBI2 antag; EBI2-expressing cells, agonist mode, luminescence, 60 min; 0% vehicle, 100% 7α,25-dihydroxycholesterol control; activation, % at 5 µM; 2,400 tested, under 10 active;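 active = activation of at least 50%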
bGal cs: counter-screen for EBI2 antagonists: E. coli beta-galactosidase inhibition. purified beta-galactosidase, luminescent Galacton Star, 15 min. AID 652176. inhibition, % at 5 µM. shares compounds with EBI2 antag. actives 1% (n = 2,400);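 active = replicate-average signal at least 3 plate SD below neutral wells, shown as high inhibition, flagging enzyme-inhibiting false positives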;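 note: 0% = DMSO wells with enzyme and 100% = wells lacking enzyme; higher means stronger loss of beta-gal luminescence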
Numbers without * were called inactive.

For COc1cccc(CN(C)C(=O)Cc2c[nH]c3ccccc23)c1OC the results were APJ agonist -3.2, APJ antagonist 7.5, CCR6 antag 6.7, EBI2 antag 6.4 and CXCR6 inh 4.5.
Screening COc1cc2nc(CN3CCN(S(=O)(=O)c4ccc(Cl)cc4)CC3)[nH]c(=O)c2cc1OC returned APJ agonist 0.6, APJ antagonist 13.9, CCR6 antag 4.8, EBI2 antag 55.9*, CXCR6 inh 8.1, EBI2 conf 30.7, EBI2 agonist 1.5 and bGal cs 3.7.
Screening COc1ccccc1C(c1nnnn1Cc1ccccc1)N1CCN(C2CCCC2)CC1 (centres undefined) returned APJ agonist -0.5, APJ antagonist -7.4, CCR6 antag 4.9, EBI2 antag -2.5 and CXCR6 inh -6.6.
`CN1CCN(C(=O)c2cc3ccccc3[nH]2)CC1` gave APJ agonist -1.2, APJ antagonist 20.5, CCR6 antag 5.1, EBI2 antag 13.3 and CXCR6 inh -10.5.
Cc1cc2oc(C(=O)N3CCN(CCc4ccccn4)CC3)c(C)c2cc1C was read as APJ agonist 8.9, APJ antagonist 3.7, CCR6 antag 3.4, EBI2 antag 49.8*, CXCR6 inh -7.0, EBI2 conf 32.2, EBI2 agonist 0.8 and bGal cs 1.8.
Cc1[nH]c2ccccc2c1C(=O)C(=O)NC1CC1 was read as APJ agonist 4.5, APJ antagonist -15.5, CCR6 antag 11.4, EBI2 antag -8.2 and CXCR6 inh 5.9.
Screening O=c1[nH]c(C2CCN(S(=O)(=O)/C=C/c3ccccc3)CC2)nc2c1nnn2Cc1ccc(F)cc1 returned APJ agonist -2.1, APJ antagonist 8.8, CCR6 antag 4.7, EBI2 antag 48.5*, CXCR6 inh -2.9, EBI2 conf 33.1, EBI2 agonist 0.0 and bGal cs 7.3.
For COc1ccc2c(c1)c1nc3ccccc3nc1n2Cc1ccc(OC(C)C)c(OC)c1 the results were APJ agonist -4.7, APJ antagonist 4.0, CCR6 antag 17.2, EBI2 antag 25.8 and CXCR6 inh 3.3.
For Cc1ccccc1-n1nnnc1SCC(=O)NCC1CCCO1 (centres undefined) the results were APJ agonist -2.3, APJ antagonist -14.8, CCR6 antag -2.8, EBI2 antag -3.6 and CXCR6 inh -0.6.
C[C@H](CO)N1C[C@H](C)[C@@H](CN(C)CC2CCCCC2)Oc2c(NC(=O)Cc3ccccc3)cccc2C1=O was read as APJ agonist -0.5, APJ antagonist 15.5, CCR6 antag -4.6, EBI2 antag 6.3 and CXCR6 inh 11.6.
For N#Cc1ccc(C(=O)Nc2cc(S(=O)(=O)Nc3ccc(Cl)cc3)ccc2N2CCCCC2)cc1 the results were APJ agonist -0.7, APJ antagonist -15.2, CCR6 antag 13.1, EBI2 antag 52.4*, CXCR6 inh -4.6, EBI2 conf 33.4, EBI2 agonist 0.8 and bGal cs 3.5.
Screening Cc1onc(-c2ccccc2Cl)c1C(=O)NCc1nnnn1-c1ccc(F)c(F)c1 returned EBI2 antag -1.5 and CXCR6 inh -5.4.
For Cc1ccc(S(=O)(=O)N2CCN(C(=O)c3ccc4ccccc4n3)CC2)c(C)c1 the results were APJ agonist -1.6, APJ antagonist -13.0, CCR6 antag 2.2, EBI2 antag 54.6*, CXCR6 inh 2.9, EBI2 conf 45.4, EBI2 agonist 1.2 and bGal cs 6.5.
Screening CCOc1ccc(NC(=S)Nc2cccc3ccccc23)cc1 returned APJ agonist 23.4, APJ antagonist -110.7, CCR6 antag 2.5, EBI2 antag 56.1*, CXCR6 inh -2.9, EBI2 conf 28.9, EBI2 agonist -1.7 and bGal cs -5.3.
For OC[C@@H]1CN(Cc2ccc(Cl)cc2)C[C@H](n2cnc3c(NC4CCC4)ncnc32)O1 the results were EBI2 antag 44.5*, CXCR6 inh 3.9, EBI2 conf 25.7, EBI2 agonist 0.4 and bGal cs 7.0.
Screening CC(C)(C)C1CCN2CCC[C@](c3ccccc3)(C1)C2OCCCO (some centres undefined) returned EBI2 antag -1.3 and CXCR6 inh -0.7.
`O=C1C=C(c2cc(C(F)(F)F)cc(C(F)(F)F)c2)C[C@@H](c2ccc(Cl)cc2)C1` gave APJ agonist -0.6, APJ antagonist 11.4, CCR6 antag 5.1, EBI2 antag 59.9*, CXCR6 inh 6.1, EBI2 conf 36.6, EBI2 agonist -1.1 and bGal cs -14.5.
For Cc1ccc(CNC(=O)C2CCN(S(=O)(=O)N3CCCCC3)CC2)cc1 the results were APJ agonist 0.1, APJ antagonist 17.9, CCR6 antag 5.8, EBI2 antag 32.2 and CXCR6 inh -0.5.
For COc1cc2cc(C(=O)N3CCN(Cc4ccc5c(c4)OCO5)CC3)[nH]c2cc1OC the results were APJ agonist 1.8, APJ antagonist -7.1, CCR6 antag 9.7, EBI2 antag 13.3 and CXCR6 inh 4.4.
For N#Cc1cccnc1N1CCN(C(C(=O)NC2CCCC2)c2ccc(F)cc2)CC1 (centres undefined) the results were EBI2 antag 8.1.
For O=C(c1cc(-c2ccc(F)cc2)no1)N1CCN(Cc2ccc3c(c2)OCO3)CC1 the results were APJ agonist -4.5, APJ antagonist 20.3, CCR6 antag 0.3, EBI2 antag 75.9*, CXCR6 inh -10.1, EBI2 conf 49.1, EBI2 agonist 0.9 and bGal cs 3.1.
Screening CCOc1ccc(N2CSC(=S)N(c3ccc(OCC)cc3)C2)cc1 returned APJ agonist -4.4, APJ antagonist 5.0, CCR6 antag 8.3, EBI2 antag 61.9*, CXCR6 inh 6.0, EBI2 conf 16.8, EBI2 agonist -0.7 and bGal cs 0.8.
Screening O=C(NCC(c1ccccc1Cl)N1CCCC1)C1CCN(C(=O)Nc2ccccc2)CC1 (centres undefined) returned APJ agonist -4.1, APJ antagonist -4.8, CCR6 antag 10.0, EBI2 antag 52.5*, CXCR6 inh -1.7, EBI2 conf 14.2, EBI2 agonist -0.3 and bGal cs -12.8.
Screening CC1=CN(S(=O)(=O)c2ccc(C)cc2)C[C@@H]2c3ccccc3N(S(=O)(=O)c3ccc(C)cc3)[C@H]12 returned CCR6 antag 22.7, EBI2 antag -9.9 and CXCR6 inh 2.5.
Screening COc1cccc(NC(=O)CSc2nc3ccccc3nc2N2CCOCC2)c1 returned APJ agonist -6.2, APJ antagonist 11.0, CCR6 antag -0.1, EBI2 antag 2.8 and CXCR6 inh -3.7.
